Experimental data reported in ChEMBL document CHEMBL4024783, “Alkylated Piperazines and Piperazine-Azole Hybrids as Antifungal Agents” (J Med Chem, 2018).
≈ marks a conversion by molar mass, not a printed value.

Key:
Candida albicans [1] = experiment: Antifungal activity against itraconazole and fluconazole susceptible Candida albicans ATCC MYA-2310 after 48 hrs by broth dilution method; type: functional; details: Candida albicans, ATCC MYA-2310, 48 h
Candida albicans [2] = experiment: Antifungal activity against itraconazole and fluconazole resistant Candida albicans ATCC MYA-1003 after 48 hrs by broth dilution method; type: functional; details: Candida albicans, ATCC MYA-1003, 48 h
In short: (§1)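 CLSI M27-A3 broth microdilution with minor modifications. Overnight YPD culture grown at 35 °C, 200 rpm, adjusted to OD600 0.12, diluted in RPMI 1640 buffered to pH 7.0 with 0.165 M MOPS to a final 1–2 × 10^3 CFU/mL. Test compounds at 0.015–31.3 µg/mL, 48 h at 35 °C, DMSO <1.25%. […] Triplicate.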

Aspergillus flavus = experiment: Antifungal activity against Aspergillus flavus ATCC MYA-3631 after 48 hrs by broth dilution method; type: functional; details: ATCC MYA-3631, 48 h
Candida albicans [3] = experiment: Antifungal activity against Candida albicans ATCC 10231 after 48 hrs by broth dilution method; type: functional; details: ATCC 10231, 48 h
Candida albicans [4] = experiment: Antifungal activity against itraconazole and fluconazole susceptible Candida albicans ATCC MYA-2876 after 48 hrs by broth dilution method; type: functional; details: Candida albicans, ATCC MYA-2876, 48 h
Nakaseomyces glabratus = experiment: Antifungal activity against Candida glabrata ATCC 2001 after 48 hrs by broth dilution method; type: functional, CBS 138; details: Nakaseomyces glabratus, CBS 138, 48 h
Candida albicans [5] = experiment: Antifungal activity against itraconazole and fluconazole resistant Candida albicans ATCC MYA-1237 after 48 hrs by broth dilution method; type: functional; details: Candida albicans, ATCC MYA-1237, 48 h; in short: as §1
Aspergillus nidulans = experiment: Antifungal activity against Aspergillus nidulans ATCC 38163 after 48 hrs by broth dilution method; type: functional; details: Aspergillus nidulans, ATCC 38163, 48 h
In short: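 A. nidulans run per CLSI M38-A2. PDA spores were filtered through glass wool and counted by hemocytometer. Test range 0.03–31.3 µg/mL in MOPS-buffered RPMI 1640 (pH 7.0), final 5 × 10^5 CFU/mL.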

Aspergillus terreus = experiment: Antifungal activity against Aspergillus terreus ATCC MYA-3633 after 48 hrs by broth dilution method; type: functional; details: Aspergillus terreus, ATCC MYA-3633, 48 h
In short: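 Molds tested per CLSI M38-A2. Spores were harvested from sporulating PDA cultures by filtering through glass wool and counted on a hemocytometer. Serial dilutions (0.03–31.3 µg/mL) were made in RPMI 1640 buffered to pH 7.0 with 0.165 M MOPS, final inoculum 5 × 10^5 CFU/mL.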

Candida parapsilosis = experiment: Antifungal activity against Candida parapsilosis ATCC 22019 after 48 hrs by broth dilution method; type: functional; details: Lodderomyces parapsilosis, ATCC 22019, 48 h
Candida albicans [6] = experiment: Antifungal activity against itraconazole and fluconazole resistant Candida albicans ATCC 90819 after 48 hrs by broth dilution method; type: functional; details: Candida albicans, ATCC 90819, 48 h; in short: as §1
Candida albicans [7] = experiment: Antifungal activity against Candida albicans ATCC 64124 after 48 hrs by broth dilution method; type: functional; details: Candida albicans, ATCC 64124, 48 h; in short: as §1
Pichia kudriavzevii = experiment: Antifungal activity against Candida krusei ATCC 6258 after 48 hrs by broth dilution method; type: functional; details: Pichia kudriavzevii, ATCC 6258, 48 h
In short: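 Yeasts tested per CLSI M27-A3 with minor changes. An overnight YPD culture (35 °C, 200 rpm) was adjusted to OD600 0.12 and diluted in MOPS-buffered RPMI 1640 (pH 7.0) to a final 1–2 × 10^3 CFU/mL. Compounds 0.015–31.3 µg/mL, DMSO <1.25%.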

[8] = Solubility of the compound in DMSO; type: physicochemical
[9] = Aqueous solubility of the compound; type: physicochemical; details: buffer
Candida albicans [10] = experiment: Antifungal activity against Candida albicans ATCC 10231 after 48 hrs in the presence of 10% FBS by broth dilution method; type: functional; details: ATCC 10231, 48 h

| Structure (SMILES) | MIC (Candida albicans [1]) [µM] | MIC (Candida albicans [2]) [µM] | MIC (Aspergillus flavus) [µM] | MIC (Candida albicans [3]) [µM] | MIC (Candida albicans [4]) [µM] | MIC (Nakaseomyces glabratus) [µM] | MIC (Candida albicans [5]) [µM] | MIC (Aspergillus nidulans) [µM] | MIC (Aspergillus terreus) [µM] | MIC (Candida parapsilosis) [µM] | MIC (Candida albicans [6]) [µM] | MIC (Candida albicans [7]) [µM] | MIC (Pichia kudriavzevii) [µM] | solubility [8] | solubility [9] | MIC (Candida albicans [10]) [µg/mL] |
| --- | --- | --- | --- | --- | --- | --- | --- | --- | --- | --- | --- | --- | --- | --- | --- | --- |
| CCCCCCCCCCCCCCN1CCN(CC(O)(Cn2cncn2)c2ccc(F)cc2F)CC1 (stereo not drawn) | 7.5 (≈ 3.9 µg/mL) | 3.8 (≈ 1.97 µg/mL) | 0.9 (≈ 0.468 µg/mL) | 3.8 (≈ 1.97 µg/mL) | 15 (≈ 7.8 µg/mL) | > 60.2 | 7.5 (≈ 3.9 µg/mL) | 3.8 (≈ 1.97 µg/mL) | 1.9 (≈ 0.987 µg/mL) | > 60.2 | 3.8 (≈ 1.97 µg/mL) | 60.2 (≈ 31.3 µg/mL) | 1.9 (≈ 0.987 µg/mL) |  |  |  |
| CCCCCCCCCCCCCCN1CCOCC1 | > 110 | > 110 | > 110 | > 110 | > 110 | > 110 | > 110 | > 110 | > 110 | > 110 | > 110 | > 110 | > 110 |  |  |  |
| CCCCCCCCCCCCCN1CCN(CC(O)(Cn2cncn2)c2ccc(F)cc2F)CC1 (stereo not drawn) | 7.7 (≈ 3.89 µg/mL) | 7.7 (≈ 3.89 µg/mL) | 1.9 (≈ 0.961 µg/mL) | 3.9 (≈ 1.97 µg/mL) | 3.9 (≈ 1.97 µg/mL) | 1.9 (≈ 0.961 µg/mL) | 7.7 (≈ 3.89 µg/mL) | 1.9 (≈ 0.961 µg/mL) | 1.9 (≈ 0.961 µg/mL) | < 0.47 | 3.9 (≈ 1.97 µg/mL) | 15.4 (≈ 7.79 µg/mL) | 1.9 (≈ 0.961 µg/mL) | Soluble | Soluble |  |
| CCCCCN1CCN(CC(O)(Cn2cncn2)c2ccc(F)cc2F)CC1 (stereo not drawn) | > 79.5 | > 79.5 | > 79.5 | > 79.5 | > 79.5 | > 79.5 | > 79.5 | > 79.5 | > 79.5 | 39.6 (≈ 15.6 µg/mL) | 79.5 (≈ 31.3 µg/mL) | > 79.5 | > 79.5 |  |  |  |
| CCCCCCCCN1CCNCC1 | > 158 | > 158 | > 158 | > 158 | > 158 | > 158 | > 158 | > 158 | > 158 | > 158 | > 158 | > 158 | > 158 |  |  |  |
| CCCCCCCCCCN1CCNCC1 | 68.9 (≈ 15.6 µg/mL) | 68.9 (≈ 15.6 µg/mL) | 138 (≈ 31.3 µg/mL) | 68.9 (≈ 15.6 µg/mL) | 68.9 (≈ 15.6 µg/mL) | 34.5 (≈ 7.81 µg/mL) | 68.9 (≈ 15.6 µg/mL) | 68.9 (≈ 15.6 µg/mL) | 68.9 (≈ 15.6 µg/mL) | 68.9 (≈ 15.6 µg/mL) | 68.9 (≈ 15.6 µg/mL) | 68.9 (≈ 15.6 µg/mL) | 34.5 (≈ 7.81 µg/mL) |  |  |  |
| CN1CCN(CC(O)(Cn2cncn2)c2ccc(F)cc2F)CC1 (stereo not drawn) | 23.1 (≈ 7.79 µg/mL) | 92.8 (≈ 31.3 µg/mL) | 92.8 (≈ 31.3 µg/mL) | 23.1 (≈ 7.79 µg/mL) | 23.1 (≈ 7.79 µg/mL) | 92.8 (≈ 31.3 µg/mL) | 92.8 (≈ 31.3 µg/mL) | 2.9 (≈ 0.978 µg/mL) | 92.8 (≈ 31.3 µg/mL) | 2.9 (≈ 0.978 µg/mL) | 92.8 (≈ 31.3 µg/mL) | 92.8 (≈ 31.3 µg/mL) | 46.2 (≈ 15.6 µg/mL) |  |  |  |
| C[C@@H]1[C@H](O)[C@@H](C)/C=C/C=C/C=C/C=C/C=C/C=C/C=C/[C@H](O[C@@H]2O[C@H](C)[C@@H](O)[C@H](N)[C@@H]2O)C[C@@H]2O[C@](O)(C[C@@H](O)C[C@@H](O)[C@H](O)CC[C@@H](O)C[C@@H](O)CC(=O)O[C@H]1C)C[C@H](O)[C@H]2C(=O)O [AMPHOTERICIN B] |  |  |  |  |  |  |  |  |  |  | 1.1 (≈ 1.02 µg/mL) |  |  |  |  | 7.8 |
| CCCCCCCCCN1CCNCC1 | 147 (≈ 31.3 µg/mL) | > 147 | 147 (≈ 31.3 µg/mL) | 147 (≈ 31.3 µg/mL) | > 147 | 147 (≈ 31.3 µg/mL) | 147 (≈ 31.3 µg/mL) | > 147 | > 147 | > 147 | 147 (≈ 31.3 µg/mL) | > 147 | 147 (≈ 31.3 µg/mL) |  |  |  |
